ChEMBL document CHEMBL1759910, “Imidazopyridine CB2 agonists: optimization of CB2/CB1 selectivity and implications for in vivo analgesic efficacy” (Bioorg Med Chem Lett, 2011)
Calls of active or inactive are those of the source.

Key:
[1] = molecular target: T1, Cannabinoid receptor 1 (Homo sapiens, UniProt P21554); test: Agonist activity at human CB1 receptor expressed in CHO-K1 cells assessed as inhibition of forskolin-stimulated cAMP level; type: functional, cell-based
Procedure, shortened: (§1)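 Receptor (human or rat CB1 or CB2) expressed in CHO-K1 cells, 1000 cells per well, added to compound and incubated at room temperature for 15 min. Read-out is IC50 with Emax.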

[2] = molecular target: T2, Cannabinoid receptor 2 (Homo sapiens, UniProt P34972); test: Agonist activity at human CB2 receptor expressed in CHO-K1 cells assessed as inhibition of forskolin-stimulated cAMP level relative to control; type: functional, cell-based; procedure, shortened: as §1
T2 sequence (P34972 whole entry): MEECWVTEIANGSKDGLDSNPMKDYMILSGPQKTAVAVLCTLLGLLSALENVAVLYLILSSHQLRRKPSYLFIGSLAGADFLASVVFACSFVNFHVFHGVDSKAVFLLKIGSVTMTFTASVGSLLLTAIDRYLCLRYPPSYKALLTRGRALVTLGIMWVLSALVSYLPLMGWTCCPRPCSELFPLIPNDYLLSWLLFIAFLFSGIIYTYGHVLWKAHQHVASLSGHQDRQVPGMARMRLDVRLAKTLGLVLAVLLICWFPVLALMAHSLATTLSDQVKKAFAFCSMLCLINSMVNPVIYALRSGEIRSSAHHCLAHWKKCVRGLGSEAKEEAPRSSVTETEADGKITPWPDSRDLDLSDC

[3] = Plasma protein binding in rat assessed as fraction unbound; type: ADME, cell-free
Procedure, shortened: (§2)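 Free fraction in rat plasma measured by ultrafiltration or equilibrium dialysis after incubation with rat plasma.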

[4] = molecular target: T2, Cannabinoid receptor 2; test: Agonist activity at human CB2 receptor expressed in CHO-K1 cells assessed as inhibition of forskolin-stimulated cAMP level; type: functional, cell-based; procedure, shortened: as §1
[5] = molecular target: T3, Cannabinoid receptor 2 (Rattus norvegicus, UniProt Q9QZN9); test: Agonist activity at rat CB2 receptor expressed in CHO-K1 cells assessed as inhibition of forskolin-stimulated cAMP level; type: functional, cell-based; procedure, shortened: as §1
T3 sequence (Q9QZN9 whole entry): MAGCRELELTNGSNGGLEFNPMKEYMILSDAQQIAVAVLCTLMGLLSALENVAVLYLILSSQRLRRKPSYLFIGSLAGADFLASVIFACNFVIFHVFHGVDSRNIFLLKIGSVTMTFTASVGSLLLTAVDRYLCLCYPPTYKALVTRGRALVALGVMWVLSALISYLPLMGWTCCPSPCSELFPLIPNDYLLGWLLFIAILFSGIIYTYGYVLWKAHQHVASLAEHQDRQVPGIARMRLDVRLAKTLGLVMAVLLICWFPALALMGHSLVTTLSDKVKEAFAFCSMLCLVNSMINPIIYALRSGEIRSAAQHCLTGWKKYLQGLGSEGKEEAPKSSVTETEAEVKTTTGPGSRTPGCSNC

[6] = Plasma concentration in Lewis rat complete Freund's adjuvant-induced hyperalgesia model at 100 mg/kg, po and sc at 60 mins; type: ADME, organism-based; design: dose 100 mg/kg, route oral
Procedure, shortened: (§3)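 Rats with CFA-induced hyperalgesia dosed orally or subcutaneously at 100 mpk. Naproxen 20 mg/kg and vehicle served as controls. Paw withdrawal threshold read at baseline, after CFA, and post-dose (30, 60 or 120 min). Plasma, brain and CSF drug levels measured at the 60 or 120 min post-dose timepoint.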

[7] = molecular target: T1, Cannabinoid receptor 1; test: Agonist activity at human CB1 receptor expressed in CHO-K1 cells assessed as inhibition of forskolin-stimulated cAMP level relative to control; type: functional, cell-based; procedure, shortened: as §1
[8] = tested on: Rattus norvegicus; test: Analgesic activity in Lewis rat complete Freund's adjuvant-induced hyperalgesia model assessed as reversal in paw withdrawal threshold at 100 mg/kg, po and sc; type: functional, organism-based; design: dose 100 mg/kg; procedure, shortened: as §3
[9] = molecular target: Cannabinoid receptor 1 (Rattus norvegicus, UniProt P20272); test: Agonist activity at rat CB1 receptor expressed in CHO-K1 cells assessed as inhibition of forskolin-stimulated cAMP level; type: functional, cell-based; procedure, shortened: as §1
Sequence of Cannabinoid receptor 1 (Rattus norvegicus, UniProt P20272) (P20272 whole entry): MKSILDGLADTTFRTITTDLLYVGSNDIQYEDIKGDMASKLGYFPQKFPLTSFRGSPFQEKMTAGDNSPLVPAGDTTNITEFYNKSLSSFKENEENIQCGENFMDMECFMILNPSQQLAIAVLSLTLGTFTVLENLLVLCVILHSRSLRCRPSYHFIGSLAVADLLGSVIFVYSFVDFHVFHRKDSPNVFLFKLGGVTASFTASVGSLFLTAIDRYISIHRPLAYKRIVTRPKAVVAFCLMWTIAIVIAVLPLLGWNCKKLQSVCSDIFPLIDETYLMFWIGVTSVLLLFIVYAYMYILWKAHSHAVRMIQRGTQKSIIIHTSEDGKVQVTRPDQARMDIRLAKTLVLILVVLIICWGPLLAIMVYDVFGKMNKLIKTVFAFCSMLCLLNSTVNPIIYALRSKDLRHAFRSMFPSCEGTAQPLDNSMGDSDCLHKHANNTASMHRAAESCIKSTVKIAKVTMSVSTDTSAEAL

[10] = molecular target: T4, Cannabinoid receptor 2 (Rattus norvegicus) (UniProt Q9QZN9); test: Agonist activity at rat CB2 receptor expressed in CHO-K1 cells assessed as inhibition of forskolin-stimulated cAMP level relative to control; type: functional, cell-based; procedure, shortened: as §1
T4 sequence (whole entry): T3 sequence (Q9QZN9 whole entry)

[11] = Plasma protein binding in rat; type: ADME, cell-free; conditions: read-out: PPB (converted); procedure, shortened: as §2
[12] = Drug level in brain of Lewis rat complete Freund's adjuvant-induced hyperalgesia at 100 mg/kg, po and sc at 60 mins; type: ADME, organism-based; design: dose 100 mg/kg, route oral; conditions: read-out: Drug uptake; procedure, shortened: as §3
[13] = tested on: Rattus norvegicus; test: Neurotoxicity in rat assessed as impairment of motor co-ordination at 100 mg/kg, po by rotarod method; type: toxicity, organism-based; design: dose 100 mg/kg, route oral; conditions: in vivo
[14] = Drug level in cerebrospinal fluid of Lewis rat complete Freund's adjuvant-induced hyperalgesia model at 100 mg/kg, po and sc at 60 mins; type: ADME, organism-based; design: dose 100 mg/kg, route oral; conditions: read-out: Drug uptake; procedure, shortened: as §3
[15] = molecular target: Cannabinoid receptor 1 (Rattus norvegicus) (UniProt P20272); test: Agonist activity at rat CB1 receptor expressed in CHO-K1 cells assessed as inhibition of forskolin-stimulated cAMP level relative to control; type: functional, cell-based; procedure, shortened: as §1
Sequence of Cannabinoid receptor 1 (Rattus norvegicus) (P20272 whole entry): as above

[16] = molecular target: T1, Cannabinoid receptor 1; test: Binding affinity to human CB1 receptor
[17] = molecular target: T2, Cannabinoid receptor 2; test: Binding affinity to human CB2 receptor
[18] = Plasma concentration in Lewis rat complete Freund's adjuvant-induced hyperalgesia model at 100 mg/kg, po and sc at 120 mins; type: ADME, organism-based; design: dose 100 mg/kg, route oral; procedure, shortened: as §3
[19] = Drug level in cerebrospinal fluid of Lewis rat complete Freund's adjuvant-induced hyperalgesia model at 100 mg/kg, po and sc at 120 mins; type: ADME, organism-based; design: dose 100 mg/kg, route oral; conditions: read-out: Drug uptake; procedure, shortened: as §3
[20] = Drug level in brain of Lewis rat complete Freund's adjuvant-induced hyperalgesia model at 100 mg/kg, po and sc at 120 mins; type: ADME, organism-based; design: dose 100 mg/kg, route oral; conditions: read-out: Drug uptake; procedure, shortened: as §3

T1 sequence (P21554 whole entry): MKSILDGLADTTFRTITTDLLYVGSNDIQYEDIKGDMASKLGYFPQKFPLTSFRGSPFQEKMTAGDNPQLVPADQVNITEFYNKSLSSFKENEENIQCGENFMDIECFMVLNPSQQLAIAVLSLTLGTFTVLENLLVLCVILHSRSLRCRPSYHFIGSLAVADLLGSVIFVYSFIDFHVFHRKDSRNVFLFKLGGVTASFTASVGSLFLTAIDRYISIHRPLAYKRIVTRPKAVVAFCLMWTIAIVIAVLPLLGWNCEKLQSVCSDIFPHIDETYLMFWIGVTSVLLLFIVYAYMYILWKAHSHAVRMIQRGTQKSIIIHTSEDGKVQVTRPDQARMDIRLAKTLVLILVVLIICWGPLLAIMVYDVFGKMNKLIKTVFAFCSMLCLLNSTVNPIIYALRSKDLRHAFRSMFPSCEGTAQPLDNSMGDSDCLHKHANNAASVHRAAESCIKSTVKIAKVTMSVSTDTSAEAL

For `O=C(NC(C1CC1)C1CC1)c1nc(C2CC2)n2ccccc12`, the IC50 [1] was > 17000 nM, the Emax [2] was 99% and the fraction unbound [3] was 0.03. The IC50 [4] was 7 nM.

With `CC(C)(C)CNC(=O)c1nc(C2CC2)n2ccccc12` the IC50 [1] was > 17000 nM, the Emax [2] was 97% and the fraction unbound [3] was 0.05. It also gave an IC50 [4] of 21 nM.

`O=C(c1cccc(Cl)c1Cl)c1nc(CN2CCOCC2)c2ccccn12` gave an IC50 [5] of 11 nM, a concentration at 1 h [6] of 4500 nM and an IC50 [1] of 2560 nM. For the same compound, the Emax [7] was 66%, the Activity [8] was “Dose-dependent effect” and the IC50 [9] was 1070 nM. It also gave an Emax [10] of 87%, an Emax [2] of 94% and a fraction unbound [11] of 0.24. The fraction unbound [3] was 0.24, the concentration at 1 h [12] was 5400 nM and the IC50 [4] was 5 nM. For the same compound, the Activity [13] was “Toxic”, the concentration at 1 h [14] was 110 nM and the Emax [15] was 104%.

`O=C(c1cccc(F)c1C(F)(F)F)c1nc(CN2CCOCC2)c2ccccn12` gave an IC50 [1] of 2230 nM, an Emax [7] of 97% and an Emax [2] of 98%. The fraction unbound [3] was 0.03 and the IC50 [4] was 0.7 nM.

For `O=C(N[C@H](c1ccccn1)C(F)(F)F)c1nc(N2CCOCC2)c2cnccn12`, the IC50 [1] was > 17000 nM, the Emax [2] was 94% and the fraction unbound [3] was 0.18. It also gave an IC50 [4] of 139 nM.

For `O=C(NC(c1ccncc1)c1ccc(F)cc1)c1nc(N2CCC(F)(F)C2)c2cnccn12` (stereo not given), the IC50 [1] was > 17000 nM, the Emax [2] was 96% and the fraction unbound [3] was 0.03. It also gave an IC50 [4] of 92 nM.

In the case of `O=C(NCC1(CO)CCCC1)c1nc(CN2CCC(F)(F)CC2)n2ccccc12`, the IC50 [1] is reported as 68 nM, the Emax [7] is reported as 99% and the Emax [2] is reported as 88%. For the same compound, the IC50 [4] was 3 nM.

Work on `O=C(Nc1cccc(C(F)(F)F)n1)c1nc(CN2CCC(F)(F)CC2)c2ccccn12` yielded an IC50 [1] of 347 nM, an Emax [7] of 100% and an Emax [2] of 98%. For the same compound, the IC50 [4] was 1.7 nM.

`COc1ccc2c(c1)c(CCN1CCOCC1)c(C)n2C(=O)c1cccc(Cl)c1Cl` showed a Ki [16] of 2000 nM and a Ki [17] of 10 nM.

In the case of `O=C(c1cccc(Cl)c1Cl)c1nc(CN2CCC(F)(F)CC2)c2ccccn12`, the IC50 [1] is reported as 90 nM, the Emax [7] is reported as 101% and the Emax [2] is reported as 110%. For the same compound, the IC50 [4] was 0.3 nM.

`O=C(Nc1cccc(C(F)(F)F)n1)c1nc(CN2CCS(=O)(=O)CC2)c2ccccn12` gave an IC50 [1] of 12700 nM, an Emax [7] of 54% and an Emax [2] of 80%. The fraction unbound [3] was 0.11 and the IC50 [4] was 44 nM.

In the case of `O=C(NCC1(CO)CCCC1)c1nc(N2CCOCC2)n2ccccc12`, the IC50 [5] is reported as 58 nM, the IC50 [1] is reported as > 17000 nM and the Activity [8] is reported as “inactive”. The concentration at 2 h [18] was 4300 nM, the IC50 [9] was > 17000 nM and the concentration at 2 h [19] was 300 nM. For the same compound, the Emax [10] was 87%, the Emax [2] was 99% and the fraction unbound [11] was 0.16. It also gave a fraction unbound [3] of 0.16, an IC50 [4] of 33 nM and a concentration at 2 h [20] of 1300 nM.

In the case of `C[C@@H](NC(=O)c1nc(N2CCC(F)(F)CC2)c2cnccn12)C(C)(C)C`, the IC50 [1] is reported as > 17000 nM, the Emax [2] is reported as 99% and the fraction unbound [3] is reported as 0.06. For the same compound, the IC50 [4] was 36 nM.

Compound `O=C(N[C@H](c1ccccn1)C(F)(F)F)c1nc(N2CCOCC2)n2ccccc12` has an IC50 [1] of 705 nM, an Emax [7] of 55% and an Emax [2] of 97%. The fraction unbound [3] was 0.1 and the IC50 [4] was 21 nM.

With `O=C(NC(c1cccnc1)C(F)(F)F)c1nc(N2CCOCC2)c2cnccn12` (stereo not given) the IC50 [1] was > 17000 nM, the Emax [2] was 98% and the fraction unbound [3] was 0.25. It also gave an IC50 [4] of 69 nM.
